Compound activity as filed in PubChem BioAssay.
The list is not random: actives were taken first. Their share in the collection is about 2.2%.
NR2E3 ag-1 = agonists of human NR2E3 nuclear receptor; Q9Y5X4; CHO-S Gal4-NCOR/VP16-NR2E3 two-hybrid, luciferase; inhibition of corepressor binding, % at 3.98 µM; 360,000 compounds, 0.35% hits; AID 602229;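 active = inhibition above the mean of all tested compounds plus 3 SD, cut at about 70% in these data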;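 note: higher means lower luciferase signal from less NR2E3 corepressor binding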
Target sequence (Q9Y5X4 whole entry, looked up, the tested form may be a part): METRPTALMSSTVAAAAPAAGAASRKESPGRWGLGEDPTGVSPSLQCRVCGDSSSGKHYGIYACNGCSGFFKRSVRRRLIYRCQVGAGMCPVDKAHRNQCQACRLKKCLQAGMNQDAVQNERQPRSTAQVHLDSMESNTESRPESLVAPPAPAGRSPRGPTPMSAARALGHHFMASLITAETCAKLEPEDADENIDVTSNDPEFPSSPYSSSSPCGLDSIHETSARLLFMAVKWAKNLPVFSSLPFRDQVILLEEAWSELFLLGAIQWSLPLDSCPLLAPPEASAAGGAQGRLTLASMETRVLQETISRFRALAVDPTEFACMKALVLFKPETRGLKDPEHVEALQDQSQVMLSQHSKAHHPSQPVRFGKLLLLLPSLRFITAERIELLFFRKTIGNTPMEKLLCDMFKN
COUP-TFII inh = blocks human COUP-TFII nuclear receptor; HEK293T NGFI-A luciferase reporter, luminescence; inhibition, % at 8.6 µM; 370,000 compounds, 0.7% hits; AID 686940;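 active = inhibition above a per-plate cutoff, mean inhibition of test wells between control levels plus 3 SD, cut at about 38% in these data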;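 note: cells cotransfected with COUP-TFII expression vector driving the NGFI-A reporter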
NR2E3 ag-2 = agonists of human nuclear receptor NR2E3; GST-NR2E3/biotin-RetCOR TR-FRET, 1536-well; inhibition of corepressor binding, % at 4.78 µM; AID 2300; Q9Y5X4; 320,000 compounds, 0.12% hits;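 active = percent inhibition above the cutoff of mean plus 3 SD of all tested compounds, set per screening campaign, cut at about 20% in these data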
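System: GST-tagged NR2E3 plus biotinylated RetCOR corepressor; Buffer or medium: pH 7.5 Tris-based buffer; Probe or stimulus: RetCOR corepressor, biotinylated, 7 nM; Doses: compound at 4.8 µM, single dose; Schedule: 5 h incubation at 4 °C; Technique: time-resolved FRET; Evaluation: percent inhibition of TR-FRET ratio; Replication: one well per compound, singlicate testing.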
SMARCA2 activ = increases SMARCA2 function in MMTV reporter cells | MG213 cells, MMTV-luciferase reporter, dexamethasone, overnight | activation, % at 9.1 µM | 370,000 compounds, 1% hits | AID 652017; in the data active = activation above about 7.8%
GalR3 antagonist = human GalR3 antagonism | O60755 | HEK293 GalR3-CNG cAMP membrane potential fluorescence; galR3 body fused to GalR1 C-terminus | inhibition, % at 3 µM | 360,000 compounds, 0.44% hits | AID 651719;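 active = inhibition above the screen-wide average plus 3 SD, cut at about 13% in these data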;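 note: forskolin and galanin both at EC90 stimulate the cells; cAMP rise reported by CNG channel membrane potential dye signal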
NR2E3 ag conf = confirmation of human NR2E3 agonists; CHO-S mammalian two-hybrid NR2E3-NCOR, luciferase luminescence; shares compounds with NR2E3 ag-1; inhibition, % at 3.98 µM; 2,300 compounds, 51% hits;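 active = average inhibition above a cutoff equal to the mean inhibition of all tested compounds plus one SD, cut at about 70% in these data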
GAL4-VP16 luc = GAL4-VP16 reporter inhibition in NR2E3 agonist counterscreen; shares compounds with NR2E3 ag-1; inhibition, % at 3.98 µM; CHO-S GAL4-VP16 luciferase reporter, luminescence; 2,300 compounds, 29% hits;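 active = mean inhibition above a cutoff equal to the average over all tested compounds plus one standard deviation, cut at about 70% in these data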;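 note: luciferase from a UAS reporter driven by GAL4-VP16 transactivation; higher means less reporter light so more repression of VP16 activity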
Of the large screens only hits and unclear results are named; the others gave an inactive call (follow-up assays come after a bar, where shown).

Cc1ccc(Nc2nc(N)nc(CCl)n2)cc1	none
CCCCN1CC(=O)N2[C@H](C[C@@]3(n4ccc5ccccc54)c4ccccc4N(S(=O)(=O)c4ccccc4)[C@@H]23)C1=O	none (no result: NR2E3 ag-1, NR2E3 ag-2, GalR3 antagonist)
Cc1ccc(NC(=O)Cn2c(=O)oc3cc(S(=O)(=O)N4CCC(C)CC4)ccc32)cc1C	none | NR2E3 ag conf inactive | GAL4-VP16 luc inactive
O=C(CN1CCN(c2nc(-c3ccccc3)cs2)CC1)Nc1ccc(Cl)cc1	none (no result: NR2E3 ag-1, NR2E3 ag-2, GalR3 antagonist)
COc1ccc(N2CCN(C(=O)c3cc(=O)c4cc(Cl)ccc4o3)CC2)cc1	none
COc1cc(CCc2ccccc2)c(C(=O)O)c(O)c1C/C=C(/C)CCC=C(C)C	none (no result: NR2E3 ag-2) | NR2E3 ag conf 98 | GAL4-VP16 luc 71
COCOc1ccc(/C=C/C(=O)c2c(OCOC)cc(OCOC)c(CC=C(C)C)c2O)cc1OCOC	none (no result: COUP-TFII inh, SMARCA2 activ, GalR3 antagonist)
CCCn1c(C)cc(C(=O)CN2C(=O)c3ccccc3C2=O)c1C	none
CS(=O)(=O)N1CCc2cc(S(=O)(=O)Nc3ccc4oc5c(c4c3)CCCC5)ccc21	none | NR2E3 ag conf 79 | GAL4-VP16 luc inactive
Cc1cc(C(=O)NNc2ccc(Cl)cc2)no1	none | NR2E3 ag conf inactive | GAL4-VP16 luc inactive
COc1cc(CCc2ccccc2)c(C(=O)O)c(O)c1CC=C(C)C	NR2E3 ag-1 85 (no result: NR2E3 ag-2) | NR2E3 ag conf 99 | GAL4-VP16 luc 78
N=C1SCC(=O)N1c1ncc(Cc2cccc(Cl)c2)s1	NR2E3 ag-1 100 (no result: NR2E3 ag-2) | NR2E3 ag conf 97 | GAL4-VP16 luc inactive
CCNC(=O)Nc1cc(S(=O)(=O)Nc2ccc(OC)cc2)ccc1N1CCOCC1	NR2E3 ag-1 85 (no result: COUP-TFII inh, SMARCA2 activ, GalR3 antagonist) | NR2E3 ag conf 84 | GAL4-VP16 luc 76
O=C(COc1ccccc1[N+](=O)[O-])Nc1ccc2c(c1)OCO2	none
O=C(NCCc1ccc2c(c1)OCO2)c1cc(-c2ccccc2)c(N2CCOCC2)s1	none (no result: NR2E3 ag-1, NR2E3 ag-2, GalR3 antagonist)
Cc1occc1C(=O)N/N=C/c1ccc(-c2ccccc2)cc1	none
CN(C)c1ccc(C(=O)/C=C/c2ccc(Br)cc2)cc1	none
Cc1c(C(C)C)c(=O)n(-c2ccc(S(=O)(=O)N3CCOCC3)cc2)n1C	none
CCOC(=O)C1=C(CC)Nc2ccccc2N/C1=N\S(=O)(=O)c1cc(Br)ccc1Br	none (no result: NR2E3 ag-2) | NR2E3 ag conf 88 | GAL4-VP16 luc inactive
C/C(=N\NC(=S)NCCc1ccccc1)c1ccc(O)cc1O	NR2E3 ag-1 78 | NR2E3 ag conf inactive | GAL4-VP16 luc inactive
COc1ccc(NS(=O)(=O)c2ccc(N3CCCC3)c(N)c2)cc1	NR2E3 ag-1 89 | NR2E3 ag conf 77 | GAL4-VP16 luc 72
CCN(CC)c1ccc(C=Nn2c(-c3ccc(F)cc3)n[nH]c2=S)c(O)c1	none (no result: NR2E3 ag-1, NR2E3 ag-2, GalR3 antagonist)
CCCc1ccc(Oc2cn[nH]c2-c2ccc(O)c(C)c2O)cc1	none | NR2E3 ag conf inactive | GAL4-VP16 luc inactive
Nc1cc(S(=O)(=O)Nc2ccc(Cl)cc2)ccc1N1CCOCC1	none | NR2E3 ag conf 85 | GAL4-VP16 luc inactive
C/C(=N\NC(=S)NCc1ccccc1)c1ccccc1	none | NR2E3 ag conf inactive | GAL4-VP16 luc inactive
O=C(NCc1ccccn1)C1Nc2ccc(C(F)(F)F)cc2C2C=CCC12 (centres undefined)	NR2E3 ag-1 97 | NR2E3 ag conf inactive | GAL4-VP16 luc inactive
CCOc1cc(C=NN2CCN(Cc3ccc(C)cc3)CC2)ccc1O	none (no result: NR2E3 ag-1, NR2E3 ag-2, GalR3 antagonist)
Cc1ccc(OCc2nnc(SCC(=O)Nc3ccccc3-c3ccccc3)n2Cc2ccco2)cc1	none (no result: NR2E3 ag-1, NR2E3 ag-2, GalR3 antagonist)
CC(C)n1nnnc1C1(C)CCSCC(=O)N1Cc1cccc(C(F)(F)F)c1 (centres undefined)	none (no result: NR2E3 ag-1, NR2E3 ag-2, GalR3 antagonist)
Cn1cccc1CC(=O)NN=Cc1cccc(F)c1	none (no result: NR2E3 ag-1, NR2E3 ag-2, GalR3 antagonist)
Cc1nc2ccc(NC(=O)c3ccc(F)cc3Cl)cc2c(=O)[nH]1	none (no result: NR2E3 ag-1, NR2E3 ag-2, GalR3 antagonist)
COc1ccc(-n2c(C)c(C(C)=O)c(C(C)=O)c2C)cc1	none
N=C1SCC(=O)N1c1ncc(Cc2ccccc2Cl)s1	NR2E3 ag-1 100 (no result: NR2E3 ag-2) | NR2E3 ag conf 90 | GAL4-VP16 luc inactive
